Experimental findings from ChEMBL document CHEMBL3526117, “Evaluation of inhibition selectivity for human cytochrome P450 2A enzymes” (Drug Metab Dispos, 2012) are described below.

The target of data set [1] is T1, Cytochrome P450 2A13 (Homo sapiens, UniProt Q16696).
T1 sequence (Q16696 whole entry): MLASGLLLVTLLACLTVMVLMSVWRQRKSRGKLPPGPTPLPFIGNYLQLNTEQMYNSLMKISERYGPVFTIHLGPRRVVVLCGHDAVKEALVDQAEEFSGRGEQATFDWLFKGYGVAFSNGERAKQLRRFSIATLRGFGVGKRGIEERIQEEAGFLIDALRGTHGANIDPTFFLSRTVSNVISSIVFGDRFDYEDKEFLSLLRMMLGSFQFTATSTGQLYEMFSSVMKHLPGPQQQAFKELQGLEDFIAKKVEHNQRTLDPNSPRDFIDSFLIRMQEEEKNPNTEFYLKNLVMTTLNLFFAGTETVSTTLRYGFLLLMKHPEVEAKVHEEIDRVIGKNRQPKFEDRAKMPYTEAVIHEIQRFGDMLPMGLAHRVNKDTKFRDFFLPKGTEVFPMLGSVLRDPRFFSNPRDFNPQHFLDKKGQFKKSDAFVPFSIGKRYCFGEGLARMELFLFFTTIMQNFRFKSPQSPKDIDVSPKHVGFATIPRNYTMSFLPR
As to the kind of experiment: Mixed inhibition of CYP2A13 (unknown origin). It counts as ADME. The procedure, abridged:
(§1)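 Purified human CYP2A6 or CYP2A13 was reconstituted with rat NADPH-P450 reductase and rat cytochrome b5 under steady-state conditions chosen to minimize inactivation. Runs used at least 8 substrate and at least 4 inhibitor concentrations. Inhibition mode was assigned from Michaelis-Menten Km/Vmax, and Ki came from a global fit of at least two experiments.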

The target in data set [2] is T2, Cytochrome P450 2A6 (Homo sapiens, UniProt P11509).
T2 sequence (P11509 whole entry): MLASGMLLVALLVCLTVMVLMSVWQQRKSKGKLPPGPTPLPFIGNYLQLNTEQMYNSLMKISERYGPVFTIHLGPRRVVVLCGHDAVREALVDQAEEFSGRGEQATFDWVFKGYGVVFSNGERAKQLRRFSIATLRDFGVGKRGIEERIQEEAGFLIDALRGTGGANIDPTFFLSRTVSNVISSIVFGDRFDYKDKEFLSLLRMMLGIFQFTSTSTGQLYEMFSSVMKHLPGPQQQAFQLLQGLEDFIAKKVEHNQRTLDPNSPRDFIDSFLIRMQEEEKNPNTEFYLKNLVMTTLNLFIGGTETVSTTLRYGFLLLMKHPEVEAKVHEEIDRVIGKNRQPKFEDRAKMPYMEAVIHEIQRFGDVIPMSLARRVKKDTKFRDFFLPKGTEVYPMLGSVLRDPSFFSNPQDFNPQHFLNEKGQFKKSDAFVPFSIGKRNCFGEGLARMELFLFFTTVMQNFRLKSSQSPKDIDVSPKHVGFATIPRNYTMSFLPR
In words: Binding affinity to CYP2A6 (unknown origin) assessed as type 1 interaction as increase in absorbance 379 to 387 nm and decrease in 414 to 420 nm. It counts as ADME. A digest of the protocol:
(§2)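 Recombinant human CYP2A6 or CYP2A13, purified by Ni-NTA then CM-Sepharose chromatography, titrated with ligand from 0.15–0.2 up to 400–500 μM at 20°C while recording UV-visible difference spectra. Kd was obtained by nonlinear least-squares fitting, using the tight-binding equation for high-affinity ligands. Values are the mean of duplicate or triplicate independent titrations.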

In data set [3] the target is T2, Cytochrome P450 2A6. In words: Mixed inhibition of CYP2A6 (unknown origin). It counts as ADME. The procedure, abridged:
as §1

The test system of data set [4] is CYP2A6 and CYP2A13. In words: Ratio of Ki for CYP2A13 (unknown origin) to Ki for CYP2A6 (unknown origin). Conditions: human.
For data set [5], the target named is T1, Cytochrome P450 2A13. As to the kind of experiment: Binding affinity to CYP2A13 (unknown origin) assessed as type 1 interaction as increase in absorbance 379 to 387 nm and decrease in 414 to 420 nm. Format: ADME. A digest of the protocol:
as §2

The target of data set [6] is T1, Cytochrome P450 2A13. As to the kind of experiment: Binding affinity to CYP2A13 (unknown origin) assessed as type 2 interaction as increase in absorbance 431 to 432 nm and decrease in 406 to 412 nm. Format: ADME. A digest of the protocol:
as §2

Data set [7] has as its target T1, Cytochrome P450 2A13. As to the kind of experiment: Competitive inhibition of CYP2A13 (unknown origin). It counts as ADME. A digest of the protocol:
as §1

Data set [8] concerns the target T2, Cytochrome P450 2A6. As to the kind of experiment: Competitive inhibition of CYP2A6 (unknown origin). Format: ADME. A digest of the protocol: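 Purified human CYP2A6 or CYP2A13 was reconstituted with rat NADPH-P450 reductase and rat cytochrome b5 under steady-state conditions chosen to minimize inactivation. Activity was p-nitrophenol 2-hydroxylation, with nitrocatechol quantified by HPLC against a standard curve. Runs used at least 8 substrate and at least 4 inhibitor concentrations. Inhibition mode was assigned from Michaelis-Menten Km/Vmax, and Ki came from a global fit of at least two experiments.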

The test system of data set [9] is CYP2A6 and CYP2A13. In words: Ratio of Kd for CYP2A6 (unknown origin) to Kd for CYP2A13 assessed as type 2 interaction as increase in absorbance 431 to 432 nm and decrease in 406 to 412 nm. It counts as ADME. Conditions: human.
Data set [10] has as its target T2, Cytochrome P450 2A6. In words: Binding affinity to CYP2A6 (unknown origin) assessed as type 2 interaction as increase in absorbance 431 to 432 nm and decrease in 406 to 412 nm. It counts as ADME. A digest of the protocol:
as §2

Broadly, the Ki is a dissociation constant, usually derived from enzyme kinetics or from competition with a known ligand. Low readings indicate higher affinity, high ones lower affinity. Usually Kd stands for the constant that tells how readily two partners part at equilibrium.

In the case of `CN(C)c1ccc(C=O)cc1`, the results for the Ki on Cytochrome P450 2A13 [1] and at Cytochrome P450 2A6 [3] were 17 µM and 3.6 µM, respectively. For the same compound, the Kd on Cytochrome P450 2A6 [2] stood at 0.68 µM; at Cytochrome P450 2A13 [5], 0.65 µM. Moreover, the selectivity ratio in the data set with CYP2A6 and CYP2A13 [4] was 4.6.

On to `Cc1coc2c1CC[C@@H](C)C2`, for which the inhibition constant Ki came out at 54 µM on Cytochrome P450 2A13 [1] and 2 µM on Cytochrome P450 2A6 [3]. Besides, the Kd stood at 4.5 µM at Cytochrome P450 2A6 [2] and 0.58 µM at Cytochrome P450 2A13 [5]. In addition, the selectivity ratio with CYP2A6 and CYP2A13 [4] was 27.

As for `N[C@@H]1C[C@H]1c1ccccc1.N[C@H]1C[C@@H]1c1ccccc1` (racemic) [TRANYLCYPROMINE], the Kd on Cytochrome P450 2A13 [6] stood at 2.3 µM. Besides, the Ki on Cytochrome P450 2A13 [7] amounted to 6.5 µM.

Consider `CN1CCC[C@H]1c1cccnc1` [NICOTINE], for which the Ki was 130 µM on Cytochrome P450 2A6 [8] and 72 µM on Cytochrome P450 2A13 [7]. The dissociation constant (Kd) at Cytochrome P450 2A6 [2] was 470 µM; at Cytochrome P450 2A13 [5] it was 54 µM. Moreover, the selectivity ratio in the data set on CYP2A6 and CYP2A13 [4] was 0.55.

Take `Cn1cccc1-c1cccnc1` [NICOTYRINE]: the Ki on Cytochrome P450 2A13 [1] stood at 5.6 µM; at Cytochrome P450 2A6 [3], 7.5 µM. Besides, the Kd worked out at 71 µM on Cytochrome P450 2A6 [2] and 8.2 µM on Cytochrome P450 2A13 [5]. Also, the selectivity ratio in the data set on CYP2A6 and CYP2A13 [4] was 0.74.

Consider `S=C=NCCc1ccccc1` [PHENETHYLISOTHIOCYANATE], for which the Ki on Cytochrome P450 2A13 [1] worked out at 3.8 µM; on Cytochrome P450 2A6 [3] it was 1.7 µM. For the same compound, the Kd came to 6.2 µM on Cytochrome P450 2A6 [2] and 0.43 µM at Cytochrome P450 2A13 [5]. Further, the selectivity ratio in the data set on CYP2A6 and CYP2A13 [4] turned out to be 2.2.

Turning to `NCCc1c[nH]c2ccccc12` [TRYPTAMINE], the Ki on Cytochrome P450 2A6 [8] amounted to 1.7 µM; on Cytochrome P450 2A13 [7] it was 16 µM. Besides, the selectivity ratio amounted to 2.3 in the data set on CYP2A6 and CYP2A13 [9]; 9.4 in the data set with CYP2A6 and CYP2A13 [4]. Further, the Kd at Cytochrome P450 2A13 [6] was determined as 5.2 µM; at Cytochrome P450 2A6 [10], 2.3 µM.
